An excerpt weighted towards active compounds, which were near 3.7% of everything screened.
KCNK9 block: blocks the human KCNK9 two-pore domain potassium channel. Q9NPC2. hit rate 1.2% among 310,000. B-score at 10 µM. HEK293 KCNK9, FluxOR thallium flux fluorescence; stronger effect = lower value. AID 488922;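 active = ratio B-score over 3 SD below the library mean, with starting fluorescence within 5 SD of its mean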;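 also: negative B-score means less thallium flux so channel inhibition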
KCNK3 inh: human KCNK3 channel inhibition, primary screen; O14649; CHO-KCNK3 thallium flux, FluxOR fluorescence; stronger effect = lower value; B-score at 10 µM; hit rate 0.84% among 340,000; AID 602410;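 active = B-score under library mean minus 4 SD, starting fluorescence ratio at most library mean plus 5 SD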;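 also: more negative B-score means stronger inhibition of thallium flux through KCNK3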
KCNQ1 act: potentiates or activates the human KCNQ1 potassium channel. CHO-K1 KCNQ1, thallium flux FluxOR fluorescence; stronger effect = higher value. AID 2648. B-score at 10 µM. hit rate 0.35% among 310,000;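 active = fluorescence ratio B-score, a plate-corrected score, at least three library SD, with initial intensity B-score within 5 SD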
Target sequence (P51787 whole entry, looked up): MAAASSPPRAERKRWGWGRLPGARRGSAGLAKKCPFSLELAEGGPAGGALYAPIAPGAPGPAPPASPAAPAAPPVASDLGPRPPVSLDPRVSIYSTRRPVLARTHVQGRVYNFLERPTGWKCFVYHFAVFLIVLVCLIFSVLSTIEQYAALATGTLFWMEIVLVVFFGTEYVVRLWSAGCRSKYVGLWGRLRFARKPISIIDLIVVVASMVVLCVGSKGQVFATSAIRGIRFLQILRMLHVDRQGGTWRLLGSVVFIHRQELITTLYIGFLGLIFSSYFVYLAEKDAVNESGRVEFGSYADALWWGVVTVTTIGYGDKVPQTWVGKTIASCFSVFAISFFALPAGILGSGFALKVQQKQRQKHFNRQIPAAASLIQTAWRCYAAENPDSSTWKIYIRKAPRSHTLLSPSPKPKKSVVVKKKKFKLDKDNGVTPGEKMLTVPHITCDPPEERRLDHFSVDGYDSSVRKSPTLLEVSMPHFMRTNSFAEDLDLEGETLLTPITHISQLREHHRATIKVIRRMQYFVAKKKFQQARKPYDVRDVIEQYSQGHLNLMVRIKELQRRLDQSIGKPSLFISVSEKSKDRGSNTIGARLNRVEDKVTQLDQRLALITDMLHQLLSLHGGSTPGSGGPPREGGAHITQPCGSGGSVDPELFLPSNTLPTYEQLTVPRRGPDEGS
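Assay system: CHO-K1 cells stably expressing KCNQ1. Medium: assay buffer for compound exposure, DMSO matched across wells. Timing: 37 °C overnight plating, 90-min dark dye load, 20-min compound pretreatment. Signal: kinetic FluxOR fluorescence, 10 s baseline plus 110 s post-stimulus.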
Kir21 block: Kir2.1 (mouse) channel inhibition; P35561; HEK293-Kir2.1, FluxOR thallium flux fluorescence; stronger effect = lower value; B-score at 10 µM; hit rate 0.85% among 310,000;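 active = fluorescence ratio B-score at or below minus 3 SD of library scores, with starting-brightness B-score within 2 SD, cut at about -4.2 in these data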;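 also: channel flux triggered by added potassium and thallium sulfate stimulus; B-score of peak minus minimum fluorescence over baseline after thallium stimulus; more negative B-score means stronger Kir2.1 block with less thallium influx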
KCNQ1 inh: inhibitors of human KCNQ1 potassium channel; P51787; CHO-K1 KCNQ1, FluxOR thallium flux fluorescence; stronger effect = higher value; B-score at 10 µM; hit rate 1.3% among 310,000; AID 2642;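 active = compounds whose thallium flux B-score, printed positive for inhibition, exceeds three library SD while starting fluorescence stays within three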;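 also: channel opened by potassium depolarization with thallium stimulus after 20 min compound exposure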
hERG rescue: compounds protecting human hERG from proarrhythmic drug block | Q12809 | CHO-hERG, FluxOR thallium flux, dofetilide IC70 present | hit rate 0.51% among 310,000 | activation (rescue from dofetilide block), less the hit threshold, % at 10 µM;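 active = activation above the mean of controls blocked by dofetilide plus 5 SD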;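 also: thallium influx through hERG after potassium depolarization seen as dye fluorescence rise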
KCNK9 block conf: human KCNK9 inhibitor confirmation; shares compounds with KCNK9 block; HEK293 KCNK9 cells, FluxOR thallium flux fluorescence; inhibition, % at 10 µM; hit rate 43% among 4,900; AID 492992;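 active = thallium signal inhibited by more than 5 SD of the compound-free buffer control wells, on both duplicate plates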;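 also: 0% = assay buffer control wells without compound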
Kir2-1 spec: tests whether KCNK9 modulators also affect mouse Kir2.1 | inhibition, % at 10 µM | AID 492993 | hit rate 4% among 4,900 | shares compounds with KCNK9 block | Kir2.1 cells, FluxOR thallium flux fluorescence;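 active = thallium signal drop more than 5 SD beyond the mean of the no-compound control wells, seen in both duplicate plates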;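 also: signal is fluorescence rise after thallium addition divided by baseline fluorescence; plate controls were assay buffer only for no effect and full block by chlorpromazine control for full effect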
KCNK9 uninduced: second check of KCNK9 modulator effects in non-induced HEK293 cells. hit rate 40% among 4,900. shares compounds with KCNK9 block. inhibition, % at 10 µM. AID 492997. FluxOR thallium flux;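 active = thallium signal drop beyond 5 SD of the untreated control mean, on both duplicate plates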;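 also: plate controls were buffer only IC0 wells for no effect and SID17386958 at its maximal inhibitory level for full effect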
* = called active by the depositor; i = inactive; x = no result given.

SMILES	KCNK9 block	KCNK3 inh	KCNQ1 act	Kir21 block	KCNQ1 inh	hERG rescue	KCNK9 block conf	Kir2-1 spec	KCNK9 uninduced
COc1ccc(CN2CCCC(C(=O)c3ccc(SC)cc3)C2)cc1Cn1cccn1 (stereo unspecified)	i	i	i	-1.77	i	-16.1	i	i	i
COc1ccc(CN2CCN(Cc3cccc(Oc4ccccc4)c3)CC2)c(OC)c1OC	i	i	i	-2.6	i	-14.5	i	i	i
C/C(=N\Nc1nc(C(C)(C)C)cs1)c1ccccc1	i	i	i	-0.89	i	-6.2	i	i	i
O=S(=O)(c1cccc(Br)c1)N1CCN(c2ncnc3scc(-c4ccccc4)c23)CC1	x	i	x	x	x	x	x	x	x
Cc1cc(C)cc(-n2c(SCC(=O)Nc3cccc(S(=O)(=O)NC4=NCCCCC4)c3)nc3ccccc3c2=O)c1	i	i	i	-1.53	i	-9.9	x	x	x
Nc1c(Cl)cc(-c2[nH]c3cc(C(=O)NCCO)ccc3c(=O)c2O)cc1Cl	i	i	i	-0.48	i	-14.6	x	x	x
C[C@H](NC(=O)c1nc[nH]c1C(=O)N[C@H](C)c1ccccc1)C(=O)OC(C)(C)C	i	i	i	0.68	i	-11.2	x	x	x
O=C(NCCCN1CCOCC1)c1sc2cc([N+](=O)[O-])ccc2c1Cl	i	i	i	-1.87	i	3.8	i	i	i
O=C1C=C(c2ccccc2)CO1	x	i	x	x	x	x	x	x	x
COc1ccc(NC(=S)N(CCN2CCOCC2)Cc2cc3cc4c(cc3[nH]c2=O)OCO4)cc1	i	x	i	1.4	i	-3.1	x	x	x
CC(C)(C)n1nnnc1C(c1ccc(Cl)cc1)N(Cc1cccnc1)Cc1ccco1 (stereo unspecified)	-14.4*	-10.1*	i	-1.28	6*	-10.0	52.0%*	i	39.0%*
CCN1CCN(c2ccc(S(=O)(=O)N3CCOCC3)cc2NC(=O)c2sccc2C)CC1	i	i	i	0.72	i	-13.0	x	x	x
COc1cccc(-c2nn(C)c3sc(C(=O)NCc4ccc(C)o4)cc23)c1	-13.7*	i	i	-1.73	i	-19.7	48.5%*	i	30.0%*
O=C(c1ccccc1Br)N1N=C(c2ccccc2)CC1c1ccccc1F (stereo unspecified)	i	i	i	1.71	i	-0.7	x	x	x
CC(C)(C)CC(=O)Nc1ccccc1N1CCN(c2ccccc2)CC1	i	i	i	1.37	i	-7.7	x	x	x
O=C(COC(=O)c1ccccc1C(=O)c1ccccc1)Nc1ccc(SC(F)F)cc1	-11.7*	i	i	0.28	i	-10.5	i	i	31.5%*
Cc1nn2c(N3CCCC3)cc(C(C)C)nc2c1-c1ccccc1	-8.33*	i	i	-0.33	i	-12.4	58.0%*	i	45.0%*
COc1ccc(/C=C/C(=O)C2CC2)cc1COc1c(C)cccc1C	-11.4*	i	i	-0.46	8*	-16.1	48.5%*	i	i
CSc1nc(N2CCOCC2)c2c3c(sc2n1)CCCC3	i	i	i	0.01	i	-4.5	x	x	x
CCOC(=O)C1CCCN(C2=C(NS(=O)(=O)c3ccc(Br)cc3)C(=O)c3ccccc3C2=O)C1 (stereo unspecified)	i	i	i	-0.02	i	-24.4	x	x	x
CC(NCC(=O)Nc1cc(S(=O)(=O)N2CCCCCC2)ccc1Cl)c1ccccc1 (stereo unspecified)	i	i	i	1.17	i	-11.9	i	i	i
Oc1c(C(Nc2nccs2)c2ccc(C(F)(F)F)cc2)ccc2cccnc12 (stereo unspecified)	i	i	i	0.86	i	-15.3	i	i	i
O=S(=O)([N-]c1nc2ccccc2nc1-n1cc[n+](Cc2ccccc2)c1)c1ccc(Br)cc1	i	i	i	-1.18	i	-9.3	x	x	x
COc1cc(NC(=O)COC(=O)CNC(=O)C2CCCCC2)cc(OC)c1	x	i	x	x	x	x	x	x	x
Cc1ccc2c(c1)N(C(=O)CCC(=O)Nc1ccccc1Br)CC(C)O2 (stereo unspecified)	i	i	i	-0.03	i	-8.2	i	i	i
SMILES	KCNK9 block	KCNK3 inh	KCNQ1 act	Kir21 block	KCNQ1 inh	hERG rescue	KCNK9 block conf	Kir2-1 spec	KCNK9 uninduced
Cc1ccc2c(c1)N(C(=O)NC1CCCCC1)C(C)(C)CC2C (stereo unspecified)	i	i	i	-0.36	i	-16.2	i	i	i
CSc1ccccc1NC(=O)C1=CC(c2ccc(C)cc2)=NS(=O)(=O)N1C	i	i	i	-1.96	i	-9.4	x	x	x
S=c1[nH]nc(Cc2ccccc2)n1-c1cccc2ccccc12	i	i	i	-2.4	i	-13.6	i	i	i
CC(C)CCOc1ccc(C(=O)NCC(c2ccco2)N(C)C)cc1 (stereo unspecified)	i	i	i	-1.03	i	-12.0	x	x	x
Cc1cc2occ(CC(=O)N(C)CC(=O)Nc3ccccc3C(F)(F)F)c2cc1C	x	i	x	x	x	x	x	x	x
CN(CC(=O)Nc1ccccc1Br)C(=O)CN1CCN(c2ccccc2Cl)CC1	x	i	x	x	x	x	x	x	x
CCOc1ccccc1CNC(=O)CCC(=O)N1Cc2ccccc2Oc2ncccc21	i	i	i	2.07	i	-12.8	x	x	x
CC1CCN(c2ccccc2NC(=S)NC(=O)C(C)(C)C)CC1	-10.5*	i	i	0.1	i	-8.2	42.0%*	i	33.0%*
O=C(CSc1ccc(-c2ccc(F)cc2)nn1)NC1CCCCC1	i	i	i	0.34	i	-1.9	x	x	x
Cc1ccc(NS(=O)(=O)c2cc(Br)cnc2N)c(Cl)c1	i	i	i	-2.06	i	-4.3	x	x	x
O=C(Nc1ccc(C(F)(F)F)cc1[N+](=O)[O-])O[C@H]1[C@H](Cc2ccccc2)NS(=O)(=O)[C@H]2C[C@@H]3C=C[C@]12O3	x	i	x	x	x	x	x	x	x
CC(C)(C)c1ccc(OCC(=O)NNC(=S)NC(=O)c2ccco2)c(Br)c1	i	i	56*	1.43	i	-13.0	i	i	i
COc1ccccc1N1CCN(C(=O)c2ccc(Cl)c(S(=O)(=O)N3CCOCC3)c2)CC1	i	i	i	-2.48	i	-8.7	x	x	x
CN(C)c1oc(/C=C/c2cccs2)nc1S(=O)(=O)c1ccccc1	-8.11*	i	i	-0.21	i	-5.2	42.0%*	i	i
COc1cc(CCCN2C(=S)NC[C@@H]2c2ccccc2)cc(OC)c1OC	i	i	i	-0.43	i	-3.2	x	x	x
Cc1ccc2c(c1)CCCN2C(=O)CSc1ccccc1	i	i	i	-3.35	i	-10.9	i	i	i
COc1ccc2oc(C(=O)N3CCN(c4ncccn4)CC3)c(C)c2c1	i	i	i	0.24	i	-12.2	x	x	x
